# PMI act satM6P: activators of human phosphomannose isomerase at near-saturating mannose 6-phosphate | coupled PMI enzyme assay, resazurin fluorescence, 20 min; hits give high values; 1 = untreated enzyme, 0 = substrate-free blank | activation factor at 20 µM | 0.34% of 190,000 active | P34949 | AID 1216;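 active means activation factor of 2 or more at 20 µM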
#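 Test system: human phosphomannose isomerase with PGI, G6PDH, diaphorase coupling enzymes / Doses: 20 µM compound, 1% DMSO / Times: enzyme reaction with compound 20 min at room temperature / Measured by: Diaphorase-driven resazurin-to-resorufin fluorescence, excitation 544, emission 590 nm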
# NCF1 inh: p47phox (human) inhibition; P14598; p47phox/p22phox peptide binding, fluorescence polarization, 2 h; inhibition, % at 24.7 µM; 0.53% of 220,000 active; AID 1274;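 active means inhibition above about 30%, limit read from the data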;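 further: 0% = p47phox with labelled peptide and 100% = labelled peptide alone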
# Target sequence (P14598 whole entry, looked up): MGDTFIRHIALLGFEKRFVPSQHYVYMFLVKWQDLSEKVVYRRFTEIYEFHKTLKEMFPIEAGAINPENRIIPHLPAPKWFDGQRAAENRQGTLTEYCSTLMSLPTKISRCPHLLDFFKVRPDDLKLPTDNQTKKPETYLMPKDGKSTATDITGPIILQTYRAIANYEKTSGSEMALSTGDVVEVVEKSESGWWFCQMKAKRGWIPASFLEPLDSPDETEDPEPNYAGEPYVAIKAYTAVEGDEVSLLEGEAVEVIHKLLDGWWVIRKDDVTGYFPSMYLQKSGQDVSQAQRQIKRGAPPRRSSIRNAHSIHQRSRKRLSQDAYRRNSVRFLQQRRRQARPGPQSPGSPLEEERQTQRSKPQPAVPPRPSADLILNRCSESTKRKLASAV
# Diaphorase act: counter-screen for diaphorase-based assays: diaphorase activators and chemical reducers; activation factor at 20 µM; Diaphorase/resazurin coupled assay, resorufin fluorescence, 16 min; hits give high values; 1 = vehicle wells, 0 = NADH-free wells; 0.005% of 190,000 active;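 active means diaphorase activity raised at least twofold by the compound at 20 µM; inactive means activation factor below 2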
#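 Material: Purified diaphorase enzyme from Clostridium kluyveri | Buffer or medium: 50 mM HEPES pH 7.4 with 4.542 mM MgCl2, 0.005% Tween 20 | Times: 16 min enzyme reaction, ambient temperature | Signal: Red resorufin fluorescence at 544/590 nm excitation/emission | Measure: Increased resorufin signal from activators or reducing compounds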
# PMI act: phosphomannose isomerase (human) activation | P34949 | purified human PMI, coupled resazurin fluorescence, 20 min; hits give high values; 1 = vehicle control, 0 substrate-free wells | activation factor at 20 µM | 0.005% of 190,000 active | AID 1214;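 active means activation factor of 2 or more at 20 µM, relative to plate controls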
# GSH bead fluor: GSH bead compound fluorescence profile | GSH beads flow cytometry, compound fluorescence 488/530 nm; hits give high values | 0.25% of 190,000 active | fluorescence (KMESF) at 10 µM; in the data active means fluorescence above about 89;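 further: glutathione beads carrying GST-tagged Bcl family fusion proteins plus one bare bead set; values are compound well signal with DMSO vehicle wells as background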
# Avidin bead fluor: compound fluoresces at 488/530 nm on avidin beads. compound fluorescence 488/530 nm, flow cytometry; hits give high values. fluorescence (KMESF) at 10 µM. 0.38% of 220,000 active; in the data active means fluorescence above about 47
# The depositor's hits bear a star; · = no result shown; + = active, no number. The list is not random: actives were taken first. Their share in the collection is about 1.4%.
SMILES,PMI act satM6P,NCF1 inh,Diaphorase act,PMI act,GSH bead fluor,Avidin bead fluor
Cc1cccc(NC(=S)N2CCN(C(=O)C3CCCO3)CC2)c1 (centres undefined),1,0,0.9,1,5,3
C/C(=N/NC(=O)c1ccc2c(c1)OCO2)c1ccc(NC(=O)C(F)(F)F)cc1,1.1,34*,1.1,1.1,5,1
Cc1cc(C)c2ccc(=S)[nH]c2n1,2.5*,-3,0.9,1.7,9,22
O=C1c2ccccc2C(=O)c2c1ccc1c(=O)n(-c3ccccc3)[nH]c21,0.7,-5,0.8,0.9,9,5
O=C1OC(=O)C2C1[C@@H]1CC[C@H]2O1 (some centres undefined),1.2,6,1.1,1.2,22,9
COc1ccc(OC)c(/C=N/NC(=O)c2cc(-c3ccc(C)o3)nc3ccccc23)c1,1,+,0.9,1.1,13,1
CNS(=O)(=O)c1cccc(C(=O)OCC(=O)N2CCc3ccccc3C2)c1,1.1,30*,1,1.1,28,10
COc1ccccc1C/C(N)=N/OC(=O)c1cccs1,1,-5,1,1,9,11
CCC1(C)Cc2nc3sc(C(=O)O)c(N)c3cc2CO1 (centres undefined),2.2*,-20,0.8,1.5,23,12
Cc1sc2nc3c4ccccc4c(NCc4ccco4)nn3c(=O)c2c1C,0.8,-35,0.5,0.8,8,65*
OC(CNCc1ccco1)Cn1c2ccccc2c2ccccc21 (centres undefined),0.9,-7,0.8,0.9,263*,6
O=C(c1ccc(Cl)cc1)c1c[nH]c(C(=O)C(Cl)(Cl)Cl)c1,1.3,-3,0.7,1.1,53,13
Cc1cc(C)n2c(SCCC(C)C)nnc2n1,1.1,-8,0.9,1,255*,9
CCCCNC(=O)Cn1c2c(c(-c3ccccc3Cl)cc1=O)CCC2,0.9,81*,1,1,21,7
NS(=O)(=O)c1ccc(NNC(=O)c2ccccc2C(=O)O)cc1,·,-6,·,·,·,5
COc1ccccc1N(CC(=O)NC(C)(C)C)C(=O)C1CSC(=O)C1 (centres undefined),1,-7,1,1,26,11
Cc1ccc2ccccc2c1COC(=O)c1nonc1N,0.8,-8,0.8,0.8,35,14
CCOc1ccccc1OCCCC(=O)N1CCN(S(=O)(=O)c2cccc(F)c2)CC1,0.9,-15,0.9,0.9,8,8
O=C1c2cccc3c(O)ccc(c23)C(=O)N1Cc1ccccc1,0.9,37*,0.8,0.9,162*,81*
O=C(O)c1ccccc1C(=O)NNc1ccc(F)cc1F,2.5*,0,0.8,1.6,10,12
Cc1cc2c(cc(C(=O)OC(C(=O)NCc3ccco3)C(C)C)n2C)o1 (centres undefined),0.9,-16,0.8,1,16,7
CC1=C(C(=O)OCC2CCCO2)C(c2coc3ccccc3c2=O)C2=C(CC(C)(C)CC2=O)N1 (centres undefined),1,-1,0.9,1.1,14,9
CCOc1ccc(NC(=O)Cn2cncc2-c2ccc([N+](=O)[O-])cc2)cc1,0.8,45*,1,0.9,14,5
CN1CCN(CCCNC(=O)c2ccc(/C=C3\Sc4ccccc4N(Cc4ccc(F)cc4)C3=O)cc2)CC1,1,87*,1.3,0.9,19,7
O=C(CCC(=O)N(c1ccc(F)cc1)C(C(=O)NC1CCCC1)c1ccncc1)Nc1cccnc1 (centres undefined),1.1,5,1,1,15,5
Cn1c(C(=O)NCc2ccccc2)cc2oc3ccccc3c21,0.8,31*,0.9,0.8,27,12
COc1cc(/C=C(\C#N)c2nn(CCO)c(N)c2C#N)cc(OC)c1OC,2.2*,-2,0.9,1.6,11,11
O=C(COc1ccccc1)N1CCN(c2ccc([N+](=O)[O-])c(N3CCCCC3)c2)CC1,0.9,-15,0.8,0.9,30,54*
COc1ccc(-c2nnc(SCCc3ccccc3)n2N)cc1,0.9,-10,0.8,0.8,36,10
CCOC(=O)c1c(NC(=O)COc2ncnc3sccc23)sc2c1CCC2,1,-18,0.9,1,29,10
